A short description of test [1]: Cell cycle arrest in human HeLaS3 cells assessed as accumulation at G2/M phase after 48 hrs using propidium iodide staining by flow cytometry (reference value: 16.21%). Type of test: functional, cell-based. Particulars: HeLa S3. An outline of the steps: (§1)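 HeLa S-3 cells incubated without (control) or with compound for 9, 24 or 48 h, then fixed and stained with propidium iodide. DNA content read by flow cytometry. Populations given as percent in sub-G1, G1, S and G2/M phases.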
In general terms: In flow cytometry, cells or beads pass a laser one at a time.

A short description of test [2]: Cell cycle arrest in human HeLaS3 cells assessed as accumulation at G2/M phase after 24 hrs using propidium iodide staining by flow cytometry (reference value: 16.21%). Type of test: functional, cell-based. Particulars: HeLa S3. Put shortly: as §1
Test [3] can be described thus: Cell cycle arrest in human HeLaS3 cells assessed as accumulation at G2/M phase after 9 hrs using propidium iodide staining by flow cytometry (reference value: 16.21%). Type of test: functional, cell-based. Particulars: HeLa S3. Put shortly:
as §1

Test [4] in a line: Cell cycle arrest in human HeLaS3 cells assessed as accumulation at S phase after 48 hrs using propidium iodide staining by flow cytometry (reference value: 6.36%). Type of test: functional, cell-based. Particulars: HeLa S3.
Test [5] is described as follows: Cell cycle arrest in human HeLaS3 cells assessed as accumulation at S phase after 24 hrs using propidium iodide staining by flow cytometry (reference value: 6.36%). Type of test: functional, cell-based. The following applies: HeLa S3.
The nature of test [6]: Cell cycle arrest in human HeLaS3 cells assessed as accumulation at S phase after 9 hrs using propidium iodide staining by flow cytometry (reference value: 6.36%). In kind it is functional, cell-based. Particulars: HeLa S3.
Test [7] can be described thus: Cell cycle arrest in human HeLaS3 cells assessed as accumulation at G1 phase after 48 hrs using propidium iodide staining by flow cytometry (reference value: 75.29%). Type of test: functional, cell-based. The following applies: HeLa S3. An outline of the steps:
as §1

A short description of test [8]: Cell cycle arrest in human HeLaS3 cells assessed as accumulation at G1 phase after 24 hrs using propidium iodide staining by flow cytometry (reference value: 75.29%). In kind it is functional, cell-based. The following applies: HeLa S3. Put shortly: as §1
Test [9] is described as follows: Cell cycle arrest in human HeLaS3 cells assessed as accumulation at G1 phase after 9 hrs using propidium iodide staining by flow cytometry (reference value: 75.29%). The following applies: HeLa S3. Type of test: functional, cell-based. Put shortly:
as §1

Test [10] in a line: Cell cycle arrest in human HeLaS3 cells assessed as accumulation at sub-G1 phase after 48 hrs using propidium iodide staining by flow cytometry (reference value: 2.41%). Type of test: functional, cell-based. The following applies: HeLa S3. Put shortly:
as §1

Test [11] in a line: Cell cycle arrest in human HeLaS3 cells assessed as accumulation at sub-G1 phase after 24 hrs using propidium iodide staining by flow cytometry (reference value: 2.41%). In kind it is functional, cell-based. Particulars: HeLa S3. An outline of the steps: as §1
Test [12] can be described thus: Cell cycle arrest in human HeLaS3 cells assessed as accumulation at sub-G1 phase after 9 hrs using propidium iodide staining by flow cytometry (reference value: 2.41%). Type of test: functional, cell-based. Particulars: HeLa S3. Put shortly: as §1
Test [13] concerns HeLa S3. As to the kind of experiment: Induction of apoptosis in human HeLaS3 cells assessed as DNA fragmentation after 48 hrs agarose-gel electrophoresis. In kind it is functional, cell-based. Put shortly: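 HeLa S-3 cells treated with compound for 48 h. Genomic DNA extracted and run on a 2% agarose gel beside a 100 bp ladder marker to detect DNA fragmentation.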
Test [14] deals with HeLa S3. In words: Induction of apoptosis in human HeLaS3 cells assessed as formation of chromatin condensation and fragmented nuclei after 48 hrs by Hoechst 33342 staining. Type of test: functional, cell-based. Put shortly:
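HeLa S-3 cells treated with compound for 48 h, then stained with Hoechst 33342. Nuclear chromatin examined by fluorescence microscopy for condensation and fragmented nuclei, with untreated cells as comparison.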

The nature of test [15]: Cytotoxicity against mouse Sarcoma 180 cells after 24 to 72 hrs by MTT assay. In kind it is functional, cell-based. Put shortly: (§2)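 MTT assay. IC50 taken as the drug concentration giving 50% inhibition of cell growth. Values are mean ± S.D. of four independent experiments, each run in triplicate.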
(Tetrazolium assays rely on reduction of a dye to a coloured formazan, in cell work by metabolically active cells.)

For a further test, the system named is HEK-293T. As to the kind of experiment: Cytotoxicity against human 293T cells after 24 to 72 hrs by MTT assay. In kind it is cell-based. An outline of the steps: as §2
Test [16] can be described thus: Cytotoxicity against human HeLaS3 cells after 24 to 72 hrs by MTT assay. In kind it is functional, cell-based. The following applies: HeLa S3. An outline of the steps: as §2

The source made the active and inactive calls. The rule behind the calls is not given here.

The term IC50 denotes the concentration needed to halve the response being measured. A low value points to higher potency. With `O=C(Nc1cc(Cl)cc2c1[nH]c1cnc(NCc3ccccc3)cc12)c1ccccc1`, the Activity came to 55.3% in test [1]; 40.1% in test [2]; 49.1% in [3]; 11.1% in test [4]; 12.7% in test [5]; 10.4% in [6]. Further, the Activity is 11.7% in [7]; 32.4% in test [8]; 33.9% in [9]; 22% in [10]; 14.8% in test [11]; 6.59% in test [12]. Moreover, the outcome in the test on HeLa S3 [13] and in the test with HeLa S3 [14] was Active. Further, the IC50 in test [15] is 2800 nM; with HEK-293T, 4800 nM; in test [16] it was 4600 nM.
As for `Clc1ccc2[nH]c3cnc(NCc4ccccc4)cc3c2c1`, the Activity came to 49% in test [1]; 69.5% in test [2]; 46.9% in test [3]; 11.3% in [4]; 7.74% in test [5]; 10.9% in test [6]. Also, the Activity in test [7] came to 18.2%; in [8], 8.2%; in test [9], 33%; in test [10], 21.4%; in test [11], 14.6%; in test [12], 9.14%. Further, the outcome with HeLa S3 [13] and with HeLa S3 [14] was Active. The IC50 in [15] is 1800 nM; in test [16] it was 2800 nM.

The values are drawn from ChEMBL document CHEMBL2169842, “Structure-activity relationship in the antitumor activity of 6-, 8- or 6,8-substituted 3-benzylamino-β-carboline derivatives” (Bioorg Med Chem Lett, 2012).
